Laboratory results taken from publication PMC12219203 (Nature Communications, 2025).

Assays:
[1] = tested on: NF-κB signaling in RAW-Dual WT cells; experiment: RAW-Dual WT NF-κB reporter; type: cell-based, mouse; settings: 24 h
In short: (§1)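 RAW-Dual cells (WT or Tlr4-/-) were seeded at 100,000 cells/well in complete DMEM without selection antibiotics, 24 h before treatment. Test compounds were added for 24 h (n = 3). NF-κB-driven SEAP was read by mixing supernatant 1:4 with Quanti-Blue, incubating 6 h at 37 °C and measuring absorbance at 620 nm, blanked against water-treated wells.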

[2] = target: mTLR4/mMD2 (Q339A / wt) (Mus musculus, UniProt Q9JHF9+Q9QUK6, Q339A); experiment: NF-κB SEAP in HEK-Blue Null1, mTLR4 Q339A / mMD2 wt; type: cell-based; settings: GM 0.4, 0.2 mM, 24 h
Sequence of mTLR4/mMD2 (Q339A / wt) (Q9QUK6 26-835 Q339A): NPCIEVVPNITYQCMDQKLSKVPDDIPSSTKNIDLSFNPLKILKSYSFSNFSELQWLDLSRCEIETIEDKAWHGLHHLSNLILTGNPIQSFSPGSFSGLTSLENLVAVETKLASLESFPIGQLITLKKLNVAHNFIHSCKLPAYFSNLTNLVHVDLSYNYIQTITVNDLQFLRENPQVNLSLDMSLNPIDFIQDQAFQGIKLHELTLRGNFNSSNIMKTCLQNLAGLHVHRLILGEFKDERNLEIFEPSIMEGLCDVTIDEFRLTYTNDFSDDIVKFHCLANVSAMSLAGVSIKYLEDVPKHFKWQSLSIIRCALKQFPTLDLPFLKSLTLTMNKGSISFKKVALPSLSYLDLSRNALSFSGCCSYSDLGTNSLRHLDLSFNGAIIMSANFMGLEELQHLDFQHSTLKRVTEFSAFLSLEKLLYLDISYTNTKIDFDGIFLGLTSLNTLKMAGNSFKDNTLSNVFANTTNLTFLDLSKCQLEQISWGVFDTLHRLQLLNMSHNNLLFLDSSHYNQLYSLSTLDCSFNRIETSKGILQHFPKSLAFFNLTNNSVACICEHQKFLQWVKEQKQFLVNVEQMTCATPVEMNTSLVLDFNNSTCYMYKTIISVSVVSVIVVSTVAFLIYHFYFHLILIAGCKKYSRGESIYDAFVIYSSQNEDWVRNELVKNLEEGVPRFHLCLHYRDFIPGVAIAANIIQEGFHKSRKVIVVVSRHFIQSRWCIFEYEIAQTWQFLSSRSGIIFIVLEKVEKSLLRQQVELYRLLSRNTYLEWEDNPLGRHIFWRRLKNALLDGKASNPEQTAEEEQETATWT
Sequence of mTLR4/mMD2 (Q339A / wt) (Q9JHF9 19-160): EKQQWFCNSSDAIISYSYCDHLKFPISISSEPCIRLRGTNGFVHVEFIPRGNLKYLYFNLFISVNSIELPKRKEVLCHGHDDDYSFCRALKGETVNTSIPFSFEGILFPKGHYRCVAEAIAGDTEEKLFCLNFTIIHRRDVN
In short: (§2)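 Point mutants of mTLR4 or mMD2 were made by site-directed mutagenesis. HEK-Blue Null1 cells were co-transfected by lipofection for 16 h with 500 ng total of mTLR4 and Myc-tagged mMD2 plasmids (1:1); mock wells received lipofection reagent only. After a medium change the next day, cells were treated for 24 h. NF-κB SEAP was measured and normalised to water-treated samples; data are mean ± s.e.m., n = 3.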

[3] = target: mTLR2 (Mus musculus, UniProt Q9QUN7); experiment: HEK-Blue mTLR2 SEAP reporter assay; type: cell-based; settings: GM 2, 1, 0.5 mM, 24 h, n = 6
Sequence of mTLR2 (Q9QUN7 25-784): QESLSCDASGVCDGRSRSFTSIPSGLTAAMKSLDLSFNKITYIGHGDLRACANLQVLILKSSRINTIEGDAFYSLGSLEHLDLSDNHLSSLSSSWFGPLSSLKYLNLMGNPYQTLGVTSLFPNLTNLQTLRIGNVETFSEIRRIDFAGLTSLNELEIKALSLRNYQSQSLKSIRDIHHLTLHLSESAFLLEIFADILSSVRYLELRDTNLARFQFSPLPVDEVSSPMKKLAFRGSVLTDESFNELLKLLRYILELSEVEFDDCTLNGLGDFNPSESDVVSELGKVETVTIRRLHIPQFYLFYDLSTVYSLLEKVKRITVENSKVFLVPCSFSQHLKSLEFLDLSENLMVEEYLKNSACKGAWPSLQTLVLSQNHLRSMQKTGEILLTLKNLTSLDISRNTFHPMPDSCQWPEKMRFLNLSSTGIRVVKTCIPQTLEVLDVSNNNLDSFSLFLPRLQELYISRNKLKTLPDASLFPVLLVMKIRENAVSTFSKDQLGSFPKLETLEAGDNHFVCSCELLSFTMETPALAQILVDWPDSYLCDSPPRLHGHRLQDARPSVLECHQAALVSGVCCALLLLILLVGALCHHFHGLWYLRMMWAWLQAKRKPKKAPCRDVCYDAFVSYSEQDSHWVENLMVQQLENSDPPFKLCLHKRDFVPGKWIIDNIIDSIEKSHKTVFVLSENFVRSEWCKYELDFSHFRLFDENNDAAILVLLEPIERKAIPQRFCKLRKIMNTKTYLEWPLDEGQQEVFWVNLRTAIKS
In short: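 HEK-Blue mTLR2 cells were seeded at 50,000 cells/well in complete DMEM. After 6 h the medium was changed to serum-free DMEM and test compound was added for 24 h. Secreted SEAP was read by mixing supernatant 1:4 with Quanti-Blue, incubating 6 h at 37 °C and measuring absorbance at 620 nm. Values were blanked against water-treated wells.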

[4] = tested on: Tlr4-/- C57BL/6 J mice; experiment: DSS-induced colitis model in Tlr4-/- mice; type: in vivo, mouse; settings: GM 10 mg/kg i.p. daily, 3% DSS
In short: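 Male SPF C57BL/6J mice aged 7–8 weeks, WT or Tlr4-/- (bred in house), were age-, weight- and sex-matched. They drank 3% (w/v) DSS water for 7 days and were then euthanised. Test compound (10 mg/kg) or PBS (5 mL/kg) was given i.p. daily from 2 days before DSS until the end. Body weight was recorded daily.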

[5] = tested on: IRF signaling in RAW-Dual WT cells; experiment: RAW-Dual WT IRF reporter; type: cell-based, mouse; settings: 24 h
[6] = tested on: THP-1 cells; experiment: Cytokine expression in THP-1 monocytes; type: cell-based, human; settings: GM 2-8 mM
In short: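 THP-1 cells were kept in RPMI 1640 with 10% heat-inactivated FBS. They were seeded at 100,000 cells/well in half-serum medium and stimulated immediately, with MDP 0.4 mM as control. Total RNA was extracted and cytokine transcripts were measured by RT-qPCR; n = 4.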

[7] = tested on: NF-κB signaling in RAW-Dual Tlr4-/- cells; experiment: RAW-Dual Tlr4-/- NF-κB reporter; type: cell-based, mouse; settings: 24 h
In short: as §1

[8] = target: recombinant mTLR4 protein (Mus musculus, UniProt Q9QUK6); experiment: mTLR4 pulldown by immobilized GM-agarose beads; type: binding; settings: pre-incubation of mTLR4 with excess GM
Sequence of recombinant mTLR4 protein (Q9QUK6 26-638): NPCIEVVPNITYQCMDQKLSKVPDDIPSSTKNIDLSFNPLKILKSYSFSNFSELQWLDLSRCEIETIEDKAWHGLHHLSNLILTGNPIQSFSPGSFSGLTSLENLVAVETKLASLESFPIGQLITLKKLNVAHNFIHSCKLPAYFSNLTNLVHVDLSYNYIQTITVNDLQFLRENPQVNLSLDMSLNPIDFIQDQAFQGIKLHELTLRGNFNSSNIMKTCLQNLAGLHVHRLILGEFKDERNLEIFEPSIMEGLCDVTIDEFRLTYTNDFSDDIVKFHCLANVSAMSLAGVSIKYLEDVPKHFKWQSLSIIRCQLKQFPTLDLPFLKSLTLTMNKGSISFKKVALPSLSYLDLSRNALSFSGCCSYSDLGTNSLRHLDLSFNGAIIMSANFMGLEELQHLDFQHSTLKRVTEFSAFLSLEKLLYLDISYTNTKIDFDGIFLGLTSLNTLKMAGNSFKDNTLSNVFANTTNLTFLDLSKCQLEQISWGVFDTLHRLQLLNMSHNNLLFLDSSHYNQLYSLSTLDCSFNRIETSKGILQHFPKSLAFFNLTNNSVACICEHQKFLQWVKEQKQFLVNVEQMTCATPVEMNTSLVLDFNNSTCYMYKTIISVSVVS
In short: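 An azide-tagged test-compound probe (2.5 mM) was clicked onto alkyne agarose beads (1.2 mM ascorbate, 0.5 mM CuSO4, 0.5 mM THPTA, 4 °C, 3 h); control beads lacked probe. Beads were incubated overnight at 4 °C in water with recombinant mouse TLR4(26-638)-His6 (100 or 50 ng), optionally pre-incubated with free competitor. Flow-through, wash and boiled eluate were analysed by Coomassie-stained SDS-PAGE.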

[9] = target: mTLR4/mMD2 (wt / F126A) (Mus musculus, UniProt Q9JHF9+Q9QUK6, F126A); experiment: NF-κB SEAP in HEK-Blue Null1, mTLR4 wt / mMD2 F126A; type: cell-based; settings: GM 0.4, 0.2 mM; LPS 100 ng/mL; 24 h
Sequence of mTLR4/mMD2 (wt / F126A) (Q9QUK6 26-835): as the sequence (Q9QUK6 26-835 Q339A) above, with A314Q counted along it
Sequence of mTLR4/mMD2 (wt / F126A) (Q9JHF9 19-160 F126A): as the sequence (Q9JHF9 19-160) above, with F108A counted along it
In short: as §2

[10] = tested on: NOD2; experiment: HEK-Blue NOD2 SEAP reporter assay; type: cell-based, human; settings: MDP, M-AE 200 nM; GM, M 20 μM; 18 h
In short: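 HEK-Blue hNod1 or hNod2 cells were seeded at 50,000 cells/well in DMEM/10% FBS without selection antibiotics and stimulated at once for 18 h (n = 3). Supernatant was mixed 1:4 with Quanti-Blue and incubated 6 h at 37 °C, and absorbance was read at 620 nm. Values were blanked against water-treated wells, and the respective parental Null cell readouts were subtracted.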

[11] = tested on: Tlr4-/- BMDMs; experiment: Cytokine secretion by Tlr4-/- BMDMs; type: cell-based, mouse; settings: ELISA, 24 h; GM 4 mM, MDP 0.4 mM, LPS 100 ng/mL, CpG 100 nM
In short: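 Murine BMDMs were differentiated 6 days in complete medium with 20 ng/mL GM-CSF or 10% L929 supernatant, then switched to serum-free IMDM and stimulated 24 h. Mouse TNF-α and IL-6 in culture supernatants were quantified by sandwich ELISA. Samples were prediluted in 1% BSA in PBS, pH 7.4, where needed.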

[12] = target: mTLR4/mMD2 (wt / F119A) (Mus musculus, UniProt Q9JHF9+Q9QUK6, F119A); experiment: NF-κB SEAP in HEK-Blue Null1, mTLR4 wt / mMD2 F119A; type: cell-based; settings: GM 0.4, 0.2 mM, 24 h
Sequence of mTLR4/mMD2 (wt / F119A) (Q9QUK6 26-835): as the sequence (Q9QUK6 26-835 Q339A) above, with A314Q counted along it
Sequence of mTLR4/mMD2 (wt / F119A) (Q9JHF9 19-160 F119A): as the sequence (Q9JHF9 19-160) above, with F101A counted along it
In short: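 Site-directed mTLR4 or mMD2 variants were made by mutagenesis. HEK-Blue Null1 cells were co-transfected 16 h with 500 ng mTLR4 and mMD2-Myc plasmids (1:1) by lipofection; mock cells got water/Lipofectamine. After a medium change, cells were treated 24 h. Supernatant SEAP was measured with Quanti-Blue (37 °C, 6 h, A620), normalized to H2O-treated cells; mean ± s.e.m., n = 3.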

SMILES: CC(=O)N[C@H]1[C@H](O[C@H]2[C@H](O[C@H](C)C(=O)O)[C@@H](NC(C)=O)C(O)O[C@@H]2CO)O[C@H](CO)[C@@H](O)[C@@H]1O (stereo partly drawn) [GM, N-acetylglucosamine-β−1,4-N-acetylmuramic acid]
- NF-κB signaling in RAW-Dual WT cells (in words) [1]: dose-dependent activation of both NF-κB and IRF signaling
- Effect of mutation mTLR4 Q339 on NF-κB activity (in words) [2]: abolished GM-triggered NF-κB activity
- Activation of HEK-Blue mTLR2 reporter cells (in words) [3]: does not activate
- DSS-induced colitis in Tlr4-/- mice: weight loss and colonic shortening [4]: failed to prevent weight loss and colonic shortening
- Cytoprotective responses in colitis Tlr4-/- mice ([4]; RT-qPCR): No upregulation of cytoprotective responses
- IRF signaling in RAW-Dual WT cells (in words) [5]: dose-dependent activation of both NF-κB and IRF signaling
- Immuno-stimulatory activity in THP-1 (in words) [6]: dose-dependent immuno-stimulatory activity
- NF-κB signaling in RAW-Dual Tlr4-/- cells (in words) [7]: minimal activity
- Competition of mTLR4 binding to GM-1-resin by excess free ligand [8]: dose-dependent decrease in the amount of mTLR4 bound to GM-1-resin
- Effect of mutation mMD-2_F126 on NF-κB activity (in words) [9]: abrogated NF-κB activation
- NOD2 activation in HEK-Blue reporter cells (in words) [10]: unable to activate NOD1/2
- TNF-α and IL-6 production in Tlr4-/- BMDMs (in words) [11]: fails to elicit increased levels of TNF-α and IL-6
- Effect of mutation mMD-2_F119 on NF-κB activity (in words) [12]: did not significantly impair the activity of GM
